Results on 1 molecule are retold here after ChEMBL document CHEMBL4396878, “Mechanisms of Specific versus Nonspecific Interactions of Aggregation-Prone Inhibitors and Attenuators” (J Med Chem, 2019).

For series [1], the target named is T1, Rap guanine nucleotide exchange factor 3 (Homo sapiens) (UniProt O95398).
T1 sequence (whole entry): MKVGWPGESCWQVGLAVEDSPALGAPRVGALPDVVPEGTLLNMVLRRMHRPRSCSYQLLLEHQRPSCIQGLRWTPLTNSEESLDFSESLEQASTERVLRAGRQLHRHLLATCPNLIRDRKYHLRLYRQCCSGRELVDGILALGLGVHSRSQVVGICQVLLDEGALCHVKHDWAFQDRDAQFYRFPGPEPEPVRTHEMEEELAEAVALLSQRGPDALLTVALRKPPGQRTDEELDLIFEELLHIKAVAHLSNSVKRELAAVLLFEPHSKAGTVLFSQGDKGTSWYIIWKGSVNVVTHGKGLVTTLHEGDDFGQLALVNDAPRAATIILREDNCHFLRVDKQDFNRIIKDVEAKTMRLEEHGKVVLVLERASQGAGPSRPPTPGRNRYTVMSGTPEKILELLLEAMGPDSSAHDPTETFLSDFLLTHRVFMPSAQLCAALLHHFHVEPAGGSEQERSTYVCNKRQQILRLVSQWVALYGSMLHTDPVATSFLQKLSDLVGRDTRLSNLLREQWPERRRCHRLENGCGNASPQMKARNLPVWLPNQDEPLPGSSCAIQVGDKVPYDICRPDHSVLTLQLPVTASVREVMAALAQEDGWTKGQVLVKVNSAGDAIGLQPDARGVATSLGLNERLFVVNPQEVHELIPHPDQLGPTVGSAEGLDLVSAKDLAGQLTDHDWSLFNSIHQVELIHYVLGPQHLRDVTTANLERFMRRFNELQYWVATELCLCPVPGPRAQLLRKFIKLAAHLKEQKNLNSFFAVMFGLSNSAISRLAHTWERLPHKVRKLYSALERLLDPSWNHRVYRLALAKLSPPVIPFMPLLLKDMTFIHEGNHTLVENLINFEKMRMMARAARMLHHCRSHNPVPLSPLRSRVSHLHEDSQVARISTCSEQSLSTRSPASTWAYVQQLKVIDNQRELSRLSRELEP
Briefly: Binding affinity to human EPAC1 cAMP binding domain (149 to 318 residues) assessed as increase in peak intensity in presence of human serum albumin by [15N-1H]HSQC spectroscopic analysis relative to control.

A short description of series [2]: Aggregation property of the compound in NMR buffer assessed as micellar morphology at 200 uM by uranyl acetate staining-based transmission electron microscopic analysis. Format: physicochemical.
In series [3] the target is T2, Albumin (Homo sapiens, UniProt P02768). Briefly: Displacement of dansylated phenylalanine from human serum albumin by fluorescence assay. The settings on record: read-out: Kd(app). The gist of the method: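 Competition of ligand against 100 μM dansyl-phenylalanine (binds Sudlow sites 1 and 2) bound to 2.5 μM HSA. Excitation 370 nm, emission 480 nm. Fractional saturation modelled with two sites, free HSA assumed negligible; least-squares fit with no further ESI sites, giving maximum apparent dissociation constants.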
T2 sequence (P02768 whole entry): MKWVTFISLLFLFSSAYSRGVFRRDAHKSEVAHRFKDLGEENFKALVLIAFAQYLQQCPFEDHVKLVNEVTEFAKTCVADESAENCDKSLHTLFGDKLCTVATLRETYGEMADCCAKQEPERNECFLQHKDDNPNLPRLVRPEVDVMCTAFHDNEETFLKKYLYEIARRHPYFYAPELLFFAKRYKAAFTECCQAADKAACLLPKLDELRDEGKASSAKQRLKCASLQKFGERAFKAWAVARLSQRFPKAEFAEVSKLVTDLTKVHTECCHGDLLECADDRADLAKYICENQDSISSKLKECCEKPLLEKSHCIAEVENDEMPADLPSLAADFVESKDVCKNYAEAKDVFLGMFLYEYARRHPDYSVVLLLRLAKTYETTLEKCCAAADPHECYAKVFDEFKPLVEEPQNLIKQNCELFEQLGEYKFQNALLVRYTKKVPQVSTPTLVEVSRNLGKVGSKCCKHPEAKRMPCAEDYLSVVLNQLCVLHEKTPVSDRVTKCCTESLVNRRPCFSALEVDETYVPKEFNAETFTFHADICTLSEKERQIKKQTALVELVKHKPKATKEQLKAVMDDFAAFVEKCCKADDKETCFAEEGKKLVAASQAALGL

Series [4] deals with T2, Albumin. Briefly: Binding affinity to human serum albumin assessed as inhibition of compound aggregation at 200 to 500 uM by dynamic light scattering analysis. Summed up: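 Dynamic light scattering in NMR buffer, samples filtered through 0.22 μm and centrifuged 5 min at 13 500 rpm before measurement. Autocorrelation accumulated 150 s at a 173° scattering angle, in replicates of 3–5, with water viscosity used in analysis; intensity or volume size distributions reported.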

Series [5] can be described thus: Aggregation property of the compound assessed as change in saturation transfer at 100 uM irradiated at 6.61 ppm by STD NMR spectra analysis. Format: physicochemical. The gist of the method: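 STD NMR, saturation by a train of 40 Gaussian pulses of 50 ms each; selective on-resonance irradiation at the stated ppm (TX at 7.48 ppm), off-resonance at 30 ppm, interleaved and subtracted by phase cycling. 32K points, 16 ppm width centred at 4.7 ppm, 256 scans, 16 dummy scans, 0.1 s recycle delay (~15 min); 3 Hz exponential line broadening.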

As to `CC(C)(C)c1cc(C(=O)/C(C#N)=N/Nc2cccc(Cl)c2)no1`, the Activity was 30 to 40% in series [1], “Active” in series [2] and “Not Active” in series [5]. Besides, the Kd in series [3] was found to be 99 nM. Moreover, the “inhibition (INH)” value in series [4] is “Active”.
